Reference: the EternaBench riboswitch data

Test system: MS2 coat protein
Assay: apparent Kd, MS2 coat protein; higher = weaker binding; RNA-MaP array; FMN 200 µM where present
Summary of the method: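 Each design was made on Illumina sequencing-chip clusters by stalled E. coli RNA polymerase and titrated with SNAP-549-labelled MS2 coat protein from 0.7 or 1.5 nM, doubling to 3 µM, in the absence and then the presence of constant ligand. The buffer was 100 mM Tris-HCl pH 7.5, 80 mM KCl, 4 mM MgCl2, BSA, DTT, yeast tRNA and Tween-20. The apparent Kd is the median of filtered per-cluster fits of binding curves, with green signal normalised to red-channel RNA signal and control-cluster median Fmax.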

[1] = ligand present: flavin mononucleotide, designed as: ON switch for flavin mononucleotide
[2] = designed as: OFF switch for flavin mononucleotide, no ligand
[3] = ligand present: flavin mononucleotide, designed as: OFF switch for flavin mononucleotide
[4] = designed as: ON switch for flavin mononucleotide, no ligand

Sequence | apparent Kd [1] [nM] | apparent Kd [2] [nM] | apparent Kd [3] [nM] | apparent Kd [4] [nM]
AAUGGGCAGCAGAAGGCAUGUCUACGGACAUGAGGAUCACCCAUGUAGUAAAGCCGAAAGGCGCAUGAGGAUAUGCUGCCCUAA | 8.23 | – | – | –
AAUGUACGAGGAUAUACAUAGAUACAGAUACAUGUAGACGUACAUGAGGAUCACCCAUGUAGAAGGCGUACAUA | – | 178 | 73.8 | –
AAUGUCUGAGGAUAUCGAAUAGUGUACAUGAGGAUCACCCAUGUUUUUAUUAGUAUAUUACGAGAAGGCAGUGGAA | – | 17.8 | 14.8 | –
AAUUACAGAUAAGGAUAUUGACAUGAGGAUCACCCAUGUAUUUGGGAAUGUUUACUGAAUUCUUACGAGAAGGUAUACGUACUU | – | 123 | 87 | –
AAUUACAGAUGAGGAUAUUGACAUGAGGAUCACCCAUGUAUUUGGGAAUGUUUACUGAAUUCUUACGAGAAGGUAUACGUACUU | – | 122 | 94.3 | –
AAUUAGGUCACAGGAUAUACUACAUCCAAUGCAGUAGAAGGGUGACACAUUCUGUGCAGACAUGAGGAUCACCCAUGUAACCAC | 6.39 | – | – | 11.6
AAUUAGUAAGAAUCACAUGAGGAUCACCCAUGUUUACGGAUGCAGGAUAUGUGGGAUAUUACUUAACAGAAGGGCAAUAACUUU | 44.2 | – | – | 104
AAUUAUAUACAGAAGGAGUUAUUUUGAGGAUUACUAGGAUAUGUUCACAUGAGGAUCACCCAUGUCAUAUUGGGAUUUAUUAUU | – | 19.5 | 26.7 | –
AAUUAUUGAUGAGGAUAUUGUGGUGAAACACGACAAGAAGGCAUUAUUCACAUGAGGAUCACCCAUGUGAGCCUGGUGCAUAUA | – | 15.5 | 13.8 | –
AAUUAUUUACAGAAGGAGUAAGAUUAUGUAUUACUAGGAUAUGUUCACAUGAGGAUCACCCAUGUACUAGUAGGUUUUUUAUGU | – | 6.96 | 7.66 | –
AAUUAUUUUUGAGGAUAUCGUGGUGAAACACCACGAGAAGGCAAGAUACACAUGAGGAUCACCCAUGUGAGCCUGAUGCUUAUG | – | 16.9 | 21.4 | –
AAUUCACAUGAGGAUCACCCAUGUCAGGAUAUGGUUUCACGGGUUUCGGUGCGUGAGGCCAGAAGGGACAGCUA | – | 61 | 73.7 | –
AAUUGACCGCUAGGAUAUGCACAUGAGGAUCACCCAUGUAAGCGUGUAAAGUGGUAUGCCCGUGUGUAGAAGGAGCGAUGCUGA | – | 47.6 | 40.6 | –
AAUUGGAUCCAGAAGGCAUGGACGACCCGUCACAUUAACAUGAGGAUCACCCAUGUAUAAAGACAUGAGGAUAUGGAUCCUAAA | 7.99 | – | – | 25.7
AAUUGGAUCCAGAAGGCAUGGACGACCCGUCACAUUAACAUGAGGAUCACCCAUGUCAAAAUACAUGAGGAUAUGGAUCCUAAA | 37.9 | – | – | 905
AAUUGUUUCUGAGGAUAUCAGUAGUAUGCUUUUUGAGAAGGCAGUACAUGAGGAUCACCCAUGUUGUGGUUUGAUAGAAUGAUA | 182 | – | – | 193
AAUUUAAAGGGAGGAUAUACAUGAGGAUCACCCAUGUAAUAAUAUGAUAUUUUUUUUGUAUGAGUGUAGAAGGCCCAAAUAAAA | – | 51.6 | 61 | –
AAUUUAAUACAUGAGGAUCACCCAUGUAAAUUAAUUAAGAUCUAGGAUAUCAGCUCGUUUAGAGCUGAGAAGGAGAUCACAUGU | 14.1 | – | – | 16.6
AAUUUACAGCUAGGAUAUACAUGAGGAUCACCCAUGUAAUCAUAUGAUAUUUUUUUUGUAUGAGUGUAGAAGGAGCAAAUAAAA | – | 9.38 | 8.69 | –
AAUUUACAGCUAGGAUAUACAUGAGGAUCACCCAUGUAAUGAUAGGAUCUUAUGAUCGUAUCAGUGUAGAAGGAGCAAAUAAGA | – | 9.39 | 8.81 | –
AAUUUCAGAUGAGGAUAUUGACAUGAGGAUCACCCAUGUAUUUGGGAAUGUUUACUGAAUUCUUACAAGAAGGUAUACGAACUU | – | 237 | 164 | –
ACAAAAGUUGAUCCUCGCUACAUGAGGAUCACCCAUGUAAUGGAGGAUAUGCAGCAACAAAACUCGCAGAAGGCCAUUUGCUGG | – | 52.5 | 30.5 | –
ACAAAUCGAGGAUAUACAUGAGGAUCACCCAUGUGGAGCCCACUGCGCGGUUCUCAGCGUAGAAGGCGAAAACA | – | 30.4 | 99.9 | –
ACAAAUGGAGGAUAUACAUGAGGAUCACCCAUGUUUAUCCUACAUAUGUGAUAAUAAUGUAGAAGGCCAUAUGA | – | 12.3 | 12.3 | –
ACAAAUGGAGGAUAUACAUGAGGAUCACCCAUGUUUAUCCUACAUAUGUGAUAAUCAUGUAGAAGGCCAUUUGA | – | 24.7 | 15.9 | –
ACAAGAGCGGAAGGAUAUUUUACAUGAGGAUCACCCAUGUAAUAAAUGAGGAUCACGGAUGUAGUAAAGAAGGUCCGGAUAAGA | – | 26.1 | 32.8 | –
ACAAUAGUAUCUCAUGUAUUACAUGAGGAUCACCCAUGUAACUAGGAUAUGUAUUAGAAUUUACAACAGAAGGAGUUAUUAUGU | – | 9.03 | 17.7 | –
ACAGAGCCUGACAUGAGGAUCACCCAUGUUAGAUUGUUAUGUCAGGAUAUUGUCUAGCAACUAGACAAGAAGGGACGCUCUGUG | 8.88 | – | – | 71.2
